Experiments:
[1] = molecular target: NAD(P)H dehydrogenase [quinone] 1 (Mus musculus) (UniProt Q64669); test: Induction of QR1-mediated cytoprotective activity in mouse Hepa-1c1c7 cells at 50 uM assessed as cell survival; format: cell-based
[2] = molecular target: NAD(P)H dehydrogenase [quinone] 1 (Mus musculus) (UniProt Q64669); test: Induction of QR1 activity in mouse TAOc1 mutant Hepa cells using MTT as substrate by spectrophotometry; format: cell-based
[3] = molecular target: NAD(P)H dehydrogenase [quinone] 1 (Mus musculus) (UniProt Q64669); test: Induction of QR1-mediated cytoprotective activity in mouse TAOc1 mutant Hepa cells at 50 uM assessed as cell survival; format: cell-based
[4] = molecular target: NAD(P)H dehydrogenase [quinone] 1 (Mus musculus) (UniProt Q64669); test: Induction of QR1 activity in mouse BPrc1 cells using MTT as substrate by spectrophotometry; format: cell-based
[5] = molecular target: NAD(P)H dehydrogenase [quinone] 1 (Mus musculus) (UniProt Q64669); test: Induction of QR1-mediated cytoprotective activity in mouse BPrc1 cells at 50 uM assessed as cell survival; format: cell-based
[6] = Inhibition of TNFalpha-activated NF-kappaB expressed in HEK293 cells by luciferase reporter gene assay; format: cell-based
MCF7 = test: Antiproliferative activity against human MCF7 cells after 72 hrs by SRB assay; format: functional, cell-based; settings: MCF7, 72 h
Procedure, shortened: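 MCF-7 breast cancer cells exposed to serially diluted compounds (DMSO) for 72 h at 37 °C in CO2 incubator; fixed with 10% trichloroacetic acid, stained with 0.4% SRB, OD read at 515 nm. Zero-day control of 1 × 10^4 cells per well processed after 30 min. Survival = (OD test − OD zero-day)/(OD control − OD zero-day) × 100; IC50 from survival.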

Aromatase [7] = molecular target: T1, Aromatase (Homo sapiens, UniProt P11511); settings: 2 h, read-out: Imax
T1 sequence (P11511 whole entry): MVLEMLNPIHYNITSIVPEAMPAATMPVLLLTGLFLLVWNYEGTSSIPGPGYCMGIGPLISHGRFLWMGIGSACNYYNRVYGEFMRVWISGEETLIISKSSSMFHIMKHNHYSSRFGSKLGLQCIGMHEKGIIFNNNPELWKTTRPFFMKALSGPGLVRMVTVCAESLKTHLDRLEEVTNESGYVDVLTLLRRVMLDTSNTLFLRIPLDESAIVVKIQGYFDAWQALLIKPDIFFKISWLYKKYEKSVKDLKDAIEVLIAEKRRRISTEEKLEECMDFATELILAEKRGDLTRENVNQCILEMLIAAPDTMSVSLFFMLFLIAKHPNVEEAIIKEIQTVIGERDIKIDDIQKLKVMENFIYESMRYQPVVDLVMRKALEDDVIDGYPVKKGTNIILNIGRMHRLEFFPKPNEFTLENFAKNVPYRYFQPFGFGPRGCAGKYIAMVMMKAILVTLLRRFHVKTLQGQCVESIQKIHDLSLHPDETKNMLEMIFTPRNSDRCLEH

Aromatase [8] = molecular target: T1, Aromatase
RAW264.7 [9] = test: Antiinflammatory activity in mouse RAW264.7 cells assessed as inhibition of LPS-induced NO production at 40 uM preincubated for 30 mins before LPS challenge by Griess method
[10] = molecular target: NAD(P)H dehydrogenase [quinone] 1 (Mus musculus) (UniProt Q64669); test: Induction of QR1 activity in mouse Hepa-1c1c7 cells using MTT as substrate by spectrophotometry; format: cell-based
Procedure, shortened: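 Mouse hepatoma Hepa 1c1c7 cells were incubated with compound, then permeabilised with digitonin. QR1 activity was read as MTT reduction to formazan at 595 nm, with crystal violet total protein run in parallel. Induction ratio is activity versus control; CD is the concentration doubling activity, derived only when the ratio is above 2.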

[11] = test system: Radical scavenging activity; test: Antioxidant activity assessed as DPPH free radical scavenging activity at 400 uM after 30 mins by spectrophotometry; format: functional
HEK293 = test: Inhibition of TNFalpha-activated NF-kappaB expressed in HEK293 cells at 50 uM by luciferase reporter gene assay; format: cell-based
Aromatase [12] = molecular target: T1, Aromatase; test: Ratio of trans-resveratrol IC50 to compound IC50 for human aromatase
RAW264.7 [13] = test: Antiinflammatory activity in mouse RAW264.7 cells assessed as inhibition of LPS-induced NO production preincubated for 30 mins before LPS challenge measured after 24 hrs by Griess method; format: functional, cell-based

Chain of NAD(P)H dehydrogenase [quinone] 1 (Mus musculus) (Q64669 whole entry): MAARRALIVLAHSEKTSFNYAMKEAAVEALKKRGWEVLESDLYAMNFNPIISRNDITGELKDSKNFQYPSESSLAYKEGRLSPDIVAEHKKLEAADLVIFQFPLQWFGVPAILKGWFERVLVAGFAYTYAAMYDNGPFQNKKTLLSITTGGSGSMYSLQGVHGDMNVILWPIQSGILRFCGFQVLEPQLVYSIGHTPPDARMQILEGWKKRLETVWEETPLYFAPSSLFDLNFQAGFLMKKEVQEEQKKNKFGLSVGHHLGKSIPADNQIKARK

SMILES | Survival [1] [%] | CD [2] [µM] | Survival [3] [%] | CD [4] [µM] | Survival [5] [%] | IC50 [6] [µM] | IC50 (MCF7) [µM] | inhibition at 50 µM (Aromatase [7]) [%] | IC50 (Aromatase [8]) [µM] | inhibition at 40 µM (RAW264.7 [9]) [%] | CD [10] [µM] | inhibition [11] [%] | inhibition (HEK293) [%] | Ratio IC50 (Aromatase [12]) | IC50 (RAW264.7 [13]) [µM]
c1ccc(-c2nsc(-c3ccccc3)n2)cc1 | 50.3 | 18.6 | 85.9 | 49.7 | 77.8 | 47.4 | 24.4 | 60.2 | > 50 | 55.7 | – | – | – | – | –
Cc1cccc(-c2nsc(-c3cccc(C)c3)n2)c1 | 33.7 | – | 94.9 | – | 100 | 0.8 | 22.1 | 32.9 | > 50 | 0.9 | 4 | 1.9 | – | – | –
c1cc(-c2nsc(-c3ccncc3)n2)ccn1 | 86.6 | – | – | – | – | – | – | 98 | 0.8 | 0.9 | – | -35.6 | 7.2 | 30 | –
Cc1ccc(Cl)cc1-c1nsc(-c2cc(Cl)ccc2C)n1 | 37.9 | 2 | 80.2 | 4.4 | 91.5 | – | 29 | 22 | > 50 | 25.9 | 0.47 | 1.3 | 29.7 | – | –
Nc1ccc(-c2nsc(-c3ccc(N)cc3)n2)cc1 | 66.1 | – | – | – | – | 7.6 | 30.8 | 70.4 | 26.5 | – | – | – | – | – | 23.3
c1cncc(-c2nsc(-c3cccnc3)n2)c1 | 73.5 | – | 71.6 | – | 87.8 | – | – | 97.2 | 0.2 | 1.3 | 53.1 | – | 30.9 | 125 | –
COc1cccc(-c2nsc(-c3cccc(OC)c3)n2)c1 | 63.7 | – | 76.3 | – | 97.1 | 0.4 | 24.2 | 26.6 | > 50 | 17.6 | 4.03 | -2.1 | 93.9 | – | –
Ic1ccccc1-c1nsc(-c2ccccc2I)n1 | 48.8 | 6.3 | 69.8 | 8.1 | 95.1 | – | – | 39.4 | > 50 | 30 | – | 3.4 | – | – | 30
Oc1ccc(-c2nsc(-c3ccc(O)cc3)n2)cc1 | 36.5 | – | – | – | – | 19.3 | 4.7 | 50.4 | > 50 | 93.7 | – | 3.4 | – | – | 13.5
Oc1cccc(-c2nsc(-c3cccc(O)c3)n2)c1 | 4 | – | 63.7 | – | 94.3 | 38.1 | – | 24.4 | > 50 | 47.4 | – | – | – | – | –
Cc1c(Cl)cccc1-c1nsc(-c2cccc(Cl)c2C)n1 | 96 | 48.7 | 68 | 38.2 | 100 | – | 30.3 | 19.8 | > 50 | 24.5 | 4 | 2.3 | 20.3 | – | –

From ChEMBL document CHEMBL1938272 (Bioorg Med Chem, 2012)
